The whole screen tested about 2,400 compounds, of which about 140 (5.8%) were called active.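 The calls were made as follows: active = mean activation across replicates exceeds the hit threshold derived in the earlier primary screen (cut at about 18% in these data); inactive = the rest.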 Not all results are given here.
What follows are compounds tested against Mu-type opioid receptor (Homo sapiens) + Delta-type opioid receptor (Homo sapiens) (UniProt P35372+P41143) (assay: agonists of MOR-DOR heterodimerization, counter-screen for MC4R biased agonist project, cell-based, luminescence (AID 602194;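 also: 100% = deltorphin B at 0.9 µM final and 0% = DMSO alone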)). Settings: U2OS PathHunter beta-arrestin, beta-gal luminescence; at 9.2 µM; stronger effect = higher value; percent of deltorphin B response, DMSO zero.
Mu-type opioid receptor (Homo sapiens) + Delta-type opioid receptor (Homo sapiens), sequence (P35372 whole entry, looked up): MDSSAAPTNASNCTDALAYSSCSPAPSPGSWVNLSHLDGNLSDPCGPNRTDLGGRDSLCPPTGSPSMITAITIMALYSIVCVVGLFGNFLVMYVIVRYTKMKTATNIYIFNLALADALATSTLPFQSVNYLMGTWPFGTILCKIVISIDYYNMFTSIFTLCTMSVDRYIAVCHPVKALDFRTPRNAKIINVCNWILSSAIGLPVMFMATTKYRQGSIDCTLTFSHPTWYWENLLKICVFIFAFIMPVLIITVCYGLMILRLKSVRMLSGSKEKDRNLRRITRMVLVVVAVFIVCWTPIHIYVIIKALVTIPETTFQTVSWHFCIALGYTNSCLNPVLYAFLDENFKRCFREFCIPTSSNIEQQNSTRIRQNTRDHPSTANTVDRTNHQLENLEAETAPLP
Mu-type opioid receptor (Homo sapiens) + Delta-type opioid receptor (Homo sapiens), sequence (P41143 whole entry, looked up): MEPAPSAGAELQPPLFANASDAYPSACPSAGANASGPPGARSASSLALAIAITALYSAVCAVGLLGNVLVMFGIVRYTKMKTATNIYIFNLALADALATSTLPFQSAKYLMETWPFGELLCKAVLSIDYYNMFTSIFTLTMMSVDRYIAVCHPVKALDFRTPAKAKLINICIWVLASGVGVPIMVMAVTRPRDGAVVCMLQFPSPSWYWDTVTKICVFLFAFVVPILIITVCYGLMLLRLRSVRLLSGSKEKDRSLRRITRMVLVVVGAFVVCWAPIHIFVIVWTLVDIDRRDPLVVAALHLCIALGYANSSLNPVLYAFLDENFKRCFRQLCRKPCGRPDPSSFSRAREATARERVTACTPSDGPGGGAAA
Outline: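 Material: U2OS Mu-Delta cells coexpressing OPRM1, OPRD1 and beta-arrestin. Schedule: 23 h growth, 3 h compound 37 °C, 1 h detection. Measured by: beta-gal complementation luminescence. Read-out: percent activation, mean of triplicates, scaled between DMSO and Deltorphin B. Control set: Deltorphin B high, DMSO low. Repeats: three replicates.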
COc1cc(/C=C(\C#N)C(=O)Nc2ccc3ccccc3c2)c([N+](=O)[O-])cc1OC was tested, and the activation was 10.3% (inactive).
With CC(=O)Nc1ccc(-c2csc(NC(=O)Nc3ccccc3)n2)cc1 the activation was 4.45% (inactive).
In the case of O=C(/C=C/c1c(Cl)cccc1Cl)NCc1ccccc1, the activation was 5.53% (inactive).
In the case of O=C(Cn1cnc2c(nnn2-c2ccccc2)c1=O)N1CCC(Cc2ccccc2)CC1, the activation was 3.51% (inactive).
With Cc1ccc(Sc2ccc(NC(=O)c3ccc(F)cc3)cc2C#N)cc1 the activation was 4.2% (inactive).
Cc1ccc(Nc2nnc(SCc3ccccc3)s2)cc1 was tested, and the activation was 8.17% (inactive).
O=C(CCCN1C(=O)/C(=C/c2cccs2)SC1=S)Nc1ccc(O)cc1 was tested, and the activation was 1.75% (inactive).
With CC(=O)Nc1ccc(NC(=O)c2sc3nc4c(c(-c5ccc(C)cc5)c3c2N)CCC4)cc1 the activation was 14.3% (inactive).
For Cc1cccc(C)c1OC(=O)CSc1nnc(-c2ccccc2)o1, the activation was 3.88% (inactive).
In the case of CC(=O)c1sc(NC(=O)CCCOc2ccccc2C)nc1C, the activation was 7.21% (inactive).
For CCOc1ccc(/C=C/C(=O)OCC(=O)c2ccccc2OC)cc1OC, the activation was 3.55% (inactive).
O=C(CCCN1C(=O)/C(=C\c2ccco2)SC1=S)Nc1cccc2ccccc12 was tested, and the activation was 4.3% (inactive).
In the case of COc1cc(/C=C2\Oc3ccc(C#Cc4ccc(O)cc4)cc3C2=O)cc(OC)c1, the activation was 11.3% (inactive).
With CCN(CC)C(=O)Oc1ccc(Br)cc1C(=O)Nc1ccc(F)c(Cl)c1 the activation was 3.45% (inactive).
For Clc1ccccc1Nc1nc(NCc2cccs2)nc2ccsc12, the activation was 5.36% (inactive).
In the case of O=C(OC12CC3CC(CC(C3)C1)C2)c1ccc(NCc2cc(O)ccc2O)cc1, the activation was 7.74% (inactive).
O=C(c1cc(-c2cccc(O)c2)on1)N1CCc2ccccc2C1 was tested, and the activation was 11.4% (inactive).
CCC(=O)c1cc2c(cc1NC(=O)c1cccs1)OCCO2 was tested, and the activation was 3.16% (inactive).
COc1ccc(Cn2c(C)c(C)c(C#N)c2NC(=O)Nc2ccc(F)cc2)cc1 was tested, and the activation was 7.17% (inactive).
In the case of COc1ccc(-c2cc(NC=O)c3ncc(-c4ccccc4)n3c2)cc1OC, the activation was 3.12% (inactive).
For Fc1ccccc1/C=N/Nc1cc(N2CCCCC2)ncn1, the activation was 7.52% (inactive).
For Cc1ccc(NC(=O)Nc2ccccc2)c(Br)c1, the activation was 7.33% (inactive).
With COc1ccc(CC(N)c2csc(NC(=O)NC(c3ccccc3)c3ccccc3)n2)cc1 (centres undefined) the activation was 27.4% (active).
For CC(C)Oc1c(Br)cc(Br)cc1/C=N/NC(N)=S, the activation was 9.18% (inactive).
With CC(=O)Nc1cc(-c2ccccc2F)cn2c(-c3cccc(C(F)(F)F)c3)cnc12 the activation was 2.54% (inactive).
With Cc1cccc(NC(=O)Nc2cccc(Oc3c(F)c(F)c(F)c(F)c3F)c2)c1 the activation was 6.53% (inactive).
With O=C(CCCn1c(SCC(=O)c2ccc(F)cc2)nc2ccccc2c1=O)NCc1ccco1 the activation was 33.1% (active).
With O=C(NCCc1c[nH]c2ccc(Cl)cc12)c1ccc([N+](=O)[O-])cc1 the activation was 15.2% (inactive).
For COC(=O)c1sccc1NC(=O)c1cc(OC)c(OC)c(OC)c1, the activation was 2.04% (inactive).
O=C1N/C(=C/c2cccn2-c2ccccc2)C(=O)N1c1cccc(Cl)c1 was tested, and the activation was 6.05% (inactive).
CCN1CCC2(CC1)N=C(c1ccc(F)cc1)C(=S)N2C(=O)c1ccc(C)cc1 was tested, and the activation was 52% (active).
With CC(=O)c1cccc(-c2cnc3c(NC=O)cc(-c4ccc(N(C)C)cc4)cn23)c1 the activation was 2.52% (inactive).
Cc1ccc(-n2nc(C)c(/C=N/NC(=O)c3cccs3)c2Cl)cc1 was tested, and the activation was 7.37% (inactive).
With O=C(Nc1nc(-c2ccc(-c3ccccc3)cc2)cs1)c1cnccn1 the activation was 2.08% (inactive).

— PubChem BioAssay AID602194 (The Scripps Research Institute Molecular Screening Center, 2012)
